# Results as given in PubChem BioAssay AID504383 (The Scripps Research Institute Molecular Screening Center, 2011).
# Where “and” joins values, the source holds several entries; their conditions need not be identical. Equal entries are not always repeated. Out of some 2,500 compounds screened, about 1,200 (48%) were called active.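 Rule for the calls: active = mean activation above the low control average plus 3 SD, as set in the primary screen (cut at about 12% in these data); inactive = the rest.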 The set was probably picked from earlier hits. Some of the results follow. More than one record can exist for a structure, and the calls need not agree.
# Target: Troponin I, cardiac muscle (Homo sapiens) + Troponin T, cardiac muscle (Homo sapiens) + Troponin C, slow skeletal and cardiac muscles (Homo sapiens) (UniProt P19429+P45379+P63316)
# Experiment: cardiac RTF calcium sensitivity activators, confirmation, biochemical, IANBD-TnC fluorescence, triplicate (AID 504383);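 note: 0% = DMSO at 0.472 mM calcium and 100% = DMSO at 2.9 mM calcium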
# Conditions: IANBD-labeled cardiac RTF, Ca2+ sensitivity fluorescence; at 7.2 µM; stronger effect = higher value; scaled from EC20 to saturating calcium; tested at EC20 calcium, 0.472 mM
# In short: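 Assay system: labelled regulated thin filaments / Timing: 15 min at 25 °C / Detection: fluorescence intensity of labelled filaments / Measure: fluorescence gain scaled between EC20 and EC100 calcium controls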
row,Compound,activation
1,CCN(CC)c1ccc(/C=C/C(=O)c2ccc(Br)cc2)cc1,11.2% (inactive)
2,CC1C/C(=C/c2cccn2C)C(=O)/C(=C/c2cccn2C)C1 (centres undefined),11.4% (inactive)
3,Cc1cccc(NC2=Nc3ccccc3N3C2=Nc2c(c(C)nn2-c2ccccc2)C3c2ccc(O)c(O)c2)c1 (centres undefined),362% (active)
4,C/C=C/c1ccc(OCCCNCC(C)O)c(OC)c1 (centres undefined),663% (active)
5,Oc1[nH]c2ccccc2c1N=Nc1cccc(Cl)c1,7.29% (inactive)
6,CSCC(O)Cn1ncc2ccccc2c1=O (centres undefined),5.97% (inactive)
7,Cc1nc2ccc(Cl)cc2nc(C)/c1=N\O,6.95% (inactive)
8,C=CCOc1ccn(C)c(=O)n1,12.1% (active)
9,COc1cc2c(cc1[N+](=O)[O-])-c1ccccc1C2,302% (active)
10,CC(C)CC[C@@H](O)[C@](C)(O)C1CC[C@@]2(O)C3=CC(=O)[C@@H]4C[C@@H](O)[C@@H](O)C[C@]4(C)C3CC[C@]12C (some centres undefined),279% (active)
11,CCOC(=O)C1=C(C)N=c2s/c(=C/c3ccc(OCC(=O)O)c(OC)c3)c(=O)n2C1c1ccc(Cl)cc1 (centres undefined),16.8% (active)
12,O=c1c2ccccc2nc(SCc2nc(-c3ccccc3)no2)n1-c1ccc(F)cc1,2.61% (inactive)
13,Cc1onc(-c2c(F)cccc2Cl)c1C(N)=S,25.8% (active)
14,CCn1c(CSCc2ccccc2)n[nH]c1=S,15.7% (active)
15,COC(=O)[C@H](Cc1ccccc1)NC(=O)Nc1ccc(OC)cc1,4.56% (inactive)
16,CCc1ccccc1NC(=S)NCc1cccn1C,9.11% (inactive)
17,CC(=O)Oc1ccc(N2C(=O)C3C(C2=O)C(C(=O)c2ccc(Cl)cc2)N2CCCC32)cc1 (centres undefined),77.4% (active)
18,NC(=O)CC(NC(=O)Cc1ccc(Cl)cc1)c1ccc(N2CCN(c3ccccn3)CC2)c([N+](=O)[O-])c1 (centres undefined),137% (active)
19,CC(=O)OCC[N+](C)(C)C,54.7% (active)
20,O=C(NCc1ccco1)c1cccc2c1C(=O)c1ccc(N3CCCC3)cc1S2(=O)=O,7.33% (inactive)
21,CC(=O)Nc1cc(C(=O)NCc2ccco2)ccc1Sc1ccc(F)cc1,69.2% (active)
22,Cc1ccccc1OCCC(=O)Nc1cc(S(=O)(=O)N2CCCCC2)ccc1N1CCN(C)CC1,16.9% (active)
23,COc1ccccc1NC(=O)CC(=O)CSc1nnc(-c2ccc(C)cc2)n1-c1ccccc1,3.38% (inactive)
24,CCCC1OC23CCCCC2C(C#N)(C#N)C1(C#N)C(=N)O3 (centres undefined),179% (active)

row,Compound,activation
1,O=C(OCCN1C(=O)c2cccc3c(N4CCOCC4)ccc(c23)C1=O)c1ccccc1Cl,13.6% (active)
2,CN(CC(=O)NCc1ccc(Cl)cc1)S(=O)(=O)c1cccc2cccnc12,12.1% (active)
3,O=C1N(c2ccc(Cl)cc2)C(c2ccccc2)N2CCCN12 (centres undefined),5.52% (inactive)
4,CN(C)c1ccc(/C=C(/C(=O)c2ccc(Cl)cc2Cl)n2cncn2)cc1,4.11% (inactive)
5,COc1ccccc1NS(=O)(=O)c1cc(NC(=O)CCNC(C)=O)ccc1N1CCCCC1,4.68% (inactive)
6,C[C@H](CO)N1C[C@H](C)[C@@H](CN(C)Cc2ccc(Oc3ccccc3)cc2)Oc2c(NC(=O)C3CC3)cccc2C1=O,47.7% (active)
7,COc1ccc(/C=N/NC(=O)Cn2c(Cc3ccc(OC)c(OC)c3)nc3ccccc32)cc1,15% (active)
8,O=C(Nc1ccc(S(=O)(=O)Nc2ncccn2)cc1)C1CC(=O)N(c2ccccc2)C1 (centres undefined),0.68% (inactive)
9,Cc1ccc(CNC(=O)c2cc(-c3ccccc3)nn2Cc2cc(C)no2)cc1,8.67% (inactive)
10,Cn1c(=O)c(NC2CCCCC2)c2c3c(cccc31)C(=O)c1ccccc1-2,9.43% (inactive)
11,CC1(C)CC(CC(=O)Nc2nccs2)(c2ccccc2)CCO1 (centres undefined),604% (active)
12,COc1ccccc1N1CCN(C(=O)c2ccc(Cn3c(=O)[nH]c4ccsc4c3=O)cc2)CC1,125% (active)
13,COc1ccc(OC)c(-n2nnnc2SCC(=O)NCCc2ccccc2)c1,12.5% (active)
14,COc1ccc(-c2nn(-c3ccccc3)cc2/C=N/NC(N)=S)cc1OC,29% (active)
15,CCN(CC)c1ccc(/C=c2/sc3nnc(-c4ccccc4C)n3c2=O)cc1,12% (active)
16,Cc1ccc(C(=O)/C=C/c2cn(CC(O)CN3CCOCC3)c3ccccc23)cc1 (centres undefined),-2.05% (inactive)
17,CCOc1ccccc1C=NNC(=O)CCCCC(=O)NN=Cc1ccccc1OCC,6.22% (inactive)
18,Nc1c(C(=O)Nc2ccccc2F)sc2nc(Cc3ccccc3)cc(C(F)(F)F)c12,7.05% (inactive)
19,NC(=O)CC(NC(=O)c1ccc(Br)cc1)c1ccc(N2CCN(c3ccc(F)cc3)CC2)c([N+](=O)[O-])c1 (centres undefined),42.4% (active)
20,CC(C)OC(=O)c1c2c(n3ccccc13)C(=O)c1ccccc1C2=O,9.36% (inactive)
21,COCCNC(=O)C(c1ccc(C)o1)N(Cc1ccc(F)cc1)C(=O)Cn1nnc2ccccc21 (centres undefined),4.47% (inactive)
22,NS(=O)(=O)c1cccc(NC(=O)CCc2ccc(S(=O)(=O)N3CCOCC3)cc2)c1,84.4% (active)
23,NC(=O)c1c(Nc2nc3c(F)cccc3s2)sc2c1CCCC2,-1.65% (inactive)
24,COC(=O)C1(C)NC(c2ccc(C)cc2)C2C(=O)N(c3ccc(F)cc3)C(=O)C21 (centres undefined),17% (active)

row,Compound,activation
1,CCCCC1OC23CCCCC2C(C#N)(C(=N)O3)C1(C#N)C#N (centres undefined),10.2% (inactive)
2,CCN(CC)CC(C(=O)N(CC)CC)P(=O)(c1ccccc1)c1ccccc1 (centres undefined),6.63% (inactive)
3,CN(C)NC(=S)Nc1ccc(S(=O)(=O)N2CCCCC2)cc1,19.8% (active)
4,CCCCN(Cc1ccccc1)S(=O)(=O)c1ccc2c(c1)n(C)c(=O)c(=O)n2C,2.32% (inactive)
5,CC(=O)C1=C(O)CCCC1=NCc1nc2ccccc2[nH]1,2.38% (inactive)
6,O=C(O)CN1C(=O)c2cccc3c(Br)ccc1c23,89% (active)
7,CN1CCc2c(sc(/N=C/c3cccs3)c2C(N)=O)C1,2.64% (inactive)
8,O=C1Nc2ccccc2/C1=C/c1cnc(-c2ccccc2)[nH]1,92.3% (active)
9,CC(C)C12CN(C(=O)c3ccccc3[N+](=O)[O-])CC(C(C)C)(CN(C(=O)c3ccccc3[N+](=O)[O-])C1)C2=O,6.99% (inactive)
10,Cc1cccc(N=Cc2[nH]c3ccc(Br)c(Cl)c3c2O)c1,4.45% (inactive)
11,COc1ccccc1CNC(=O)COC(=O)c1cccc(S(=O)(=O)N2CCOCC2)c1,6.73% (inactive)
12,N/C(COc1cc(Cl)cc(Cl)c1)=N\O,153% (active)
13,O=C(N1CCOCC1)N1CCN(c2ccc(F)cc2)CC1,2.34% (inactive)
14,O=C(c1cn(-c2ccccc2)nc1-c1ccc(Br)cc1)N1CCOCC1,16.9% (active)
15,Cn1c(O)c(/C=N/NC(=O)c2cc3ccccc3cc2O)c2ccccc21,228% (active)
16,C=CCNc1nc2c(c(=O)[nH]c(=O)n2C)n1CCCc1ccccc1,9.95% (inactive)
17,Cc1csc(NS(=O)(=O)c2cccc([N+](=O)[O-])c2)n1,10.9% (inactive)
18,O=C(c1ccc(F)cc1)N1CCN=C1c1ccccc1,9.85% (inactive)
19,Cn1c(=O)c2c(nc(NCCNC(=O)c3ccco3)n2Cc2ccccc2Cl)n(C)c1=O,7.43% (inactive)
20,COC(=O)c1sccc1Oc1ccc(Cl)cc1N1C(=O)CCC1=O,8.17% (inactive)
21,COc1ccccc1NC(=O)/C=C/C(=O)O,9.02% (inactive)
22,CCOC(=O)CC(=O)CSc1nc(-c2ccc3c(c2)OCO3)cc(C(F)(F)F)c1C#N,13.6% (active)
23,CCOC(=O)c1sc(N)c(C#N)c1COC(=O)CNC(=O)c1ccccc1,8.8% (inactive)
24,Cc1cc(Br)c2c(c1)C(O)(N1CCCCC1C)C(=O)N2 (centres undefined),12.6% (active)

row,Compound,activation
1,Cc1cc(NC(=O)/C(C#N)=C\c2ccc(-c3ccc(SC(F)F)cc3)o2)n(-c2ccccc2)n1,359% (active)
2,COCCn1c(C)cc(C(=O)COC(=O)c2ccc(Cl)c(S(N)(=O)=O)c2)c1C,13% (active)
3,COc1ccc(CNS(=O)(=O)c2cc(-c3cc(C)no3)ccc2OC)cc1OC,24.2% (active)
4,CCOC(=O)c1c(NC(=O)c2ccno2)c2cc([N+](=O)[O-])ccc2n1C,4.78% (inactive)
5,CS/C(=N\S(=O)(=O)c1cccs1)Nc1cccc(Cl)c1C,61.5% (active)
6,Cc1cc(NC(=O)COC(=O)C(Cc2ccccc2)NC(=O)c2ccco2)no1 (centres undefined),39.2% (active)
7,CN1CCN(CCNC(=O)Nc2ccc(Cl)cc2)CC1,13.4% (active)
8,Cc1ccc(C)c(OCCN2C(=O)NC3(CCc4ccccc4C3)C2=O)c1 (centres undefined),2.13% (inactive)
9,CN(C)c1ccc(/C=C/c2cc[n+](C)cc2)cc1,28.1% (active)
10,COc1ccc(CC(=O)NCc2csc(-c3cccs3)n2)cc1OC,5.67% (inactive)
11,C[C@H](CO)N1C[C@H](C)[C@@H](CN(C)C(=O)Nc2ccccc2)Oc2ccc(NC(=O)Nc3ccc4c(c3)OCO4)cc2C1=O,9.67% (inactive)
12,COC(=O)c1ccc(-c2ccc(F)cc2)nc1C,-3.68% (inactive)
13,COc1cc2c3nnc(-c4ccc(F)cc4)c-3cn(Cc3cccc(F)c3)c2cc1OC,446% (active)
14,COC1=C/C(=C/c2c(N)n3cc(C)sc3nc2=O)C=CC1=O,4.28% (inactive)
15,C[C@@H](NC(=O)c1ncn(C)c1C(=O)N[C@H](C)c1ccccc1)c1ccccc1,2.64% (inactive)
16,O/C(=C\c1nc2ccccc2[nH]1)c1cccs1,2.34% (inactive)
17,O=c1ccc2cc3c4c(c2o1)CCCN4CCC3,33.6% (active)
18,C[n+]1c2cc(N)ccc2cc2ccc(N)cc21,6.45% (inactive) and 14.5% (active)
19,CN(/N=C/c1ccc(-c2ccc([N+](=O)[O-])cc2)o1)c1ccccc1,30.8% (active)
20,Cc1cc(C)n(CC(O)COc2ccccc2)n1 (centres undefined),6.17% (inactive)
21,C=CCN1C(=O)/C(=C/c2ccc(O)c(OC)c2)S/C1=N/c1nccs1,5.76% (inactive)
22,COC(=O)c1c(=O)n(O)c2ccc(OC)cc2[n+]1[O-],16.1% (active)
